Source: PubChem
A selection: hits, their analogues and other compounds. The true share with any hit is near 2%.
XiGFP reactiv – activators of X-chromosome reactivation in mouse fibroblasts; XiGFP mouse fibroblasts, % GFP-positive cells imaging, 3 d; cells co-treated with 5-aza-dC sensitizer; scaled so ellipticine positive control = 100%; 360,000 tested, 0.055% active; activation, % at 7.58 µM;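 active = mean normalized replicate activation at least 10% and every replicate at or above 10%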
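assay system = SV40-immortalized XiGFP fibroblast cells, line 68-5-11 | buffer or medium = DMEM plus 5-aza-dC sensitizer | doses = single-point pinned compound dosing | times = 3-day compound exposure, then 15 min fixation at room temperature | benchmarks = positive control ellipticine, 6 µM final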
CASP6 VEID inh – caspase-6 (human) enzyme inhibition; P55212; purified caspase-6, Z-VEID-R110 cleavage fluorescence; inhibition, % at 12.5 µM; 350,000 tested, 0.53% active;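 active = mean inhibition across replicates at least about 35%, with every replicate also reaching that limit, limit read from the data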
Target sequence (P55212 24-179 limits assumed): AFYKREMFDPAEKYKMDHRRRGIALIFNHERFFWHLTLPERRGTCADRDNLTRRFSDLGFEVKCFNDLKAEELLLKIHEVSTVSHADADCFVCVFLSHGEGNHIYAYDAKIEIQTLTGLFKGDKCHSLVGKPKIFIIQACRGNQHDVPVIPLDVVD
Target sequence (P55212 194-293 limits assumed): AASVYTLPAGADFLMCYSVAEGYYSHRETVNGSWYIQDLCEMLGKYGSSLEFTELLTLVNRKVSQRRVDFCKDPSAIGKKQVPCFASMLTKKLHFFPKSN
DENV2 CPE rescue – DENV2-induced cell death inhibition | CPE inhibition, % at 9.99 µM | 350,000 tested, 1.7% active | DENV2-infected cells, cytopathic effect rescue, plate reader; in the data active = CPE inhibition above about 20%, passing the limit was not always enough; tested in BHK-21 cells
FN deposition inh – fibronectin deposition inhibition; AH1F fibroblasts, Alexa488-fibronectin deposition fluorescence, overnight; inhibition, % at 12.6 µM; 350,000 tested, 0.086% active;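 active = mean inhibition across replicates of 30% or more, regardless of how many single replicates reach that level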
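Material – AH1F fibroblast monolayer, labelled fibronectin deposition · Reagent – labelled fibronectin 24 nM · Timing – 1 h adhesion, overnight exposure · Measured by – fluorescence at 485 nm excitation, 525 nm emission · Read-out – inhibition of fibronectin deposition signal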
CaV13 FRET inh – Disruptors of the CACNA1D IQ motif to Ca2+-dependent inactivation inhibitor domain association, primary screening, Förster resonance energy transfer in intact living … | HEK cells, CFP/YFP FRET ICDI-IQ, plate reader, 10 min; percent FRET-ratio fall versus neutral wells | inhibition, % at 12.3 µM | 340,000 tested, 0.098% active | AID 743397;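 active = mean replicate inhibition of at least 30% and at least 1% of replicates passing that level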
Of the large screens only hits and unclear results are named; the others gave an inactive call.

Cc1nc(SC(C)C(=O)c2c(N)n(C)c(=O)n(C)c2=O)c2c(C)c(C)sc2n1 (stereo not drawn)	CASP6 VEID inh 49
COc1ccc(S(=O)(=O)Nc2ccc3c(c2)C(=O)N([C@H](C)CO)C[C@H](C)[C@H](CN(C)Cc2ccc(Cl)c(Cl)c2)OCCCC[C@@H](C)O3)cc1	DENV2 CPE rescue 42 (no result: CASP6 VEID inh, FN deposition inh, CaV13 FRET inh)
Cc1cc(O)c(-c2cc(O)c(C)cc2O)cc1O	FN deposition inh 36.8
CCC(=O)Nc1ccc2c(c1)C(=O)N(C)[C@H]1CC[C@H](CC(=O)NC3CCCC3)O[C@H]1CO2	none (no result: CaV13 FRET inh)
CC1OC(CCc2cccc(Cl)c2)Cc2[nH]c(=S)[nH]c(=O)c21 (stereo not drawn)	DENV2 CPE rescue 40
COc1cccc2sc3cc(NCc4ccc(C)o4)ccc3c(=O)c12	DENV2 CPE rescue 56.3 (no result: CASP6 VEID inh)
CCCC#Cc1cnc2c(c1)C(=O)N([C@@H](C)CO)C[C@@H](C)[C@@H](CN(C)C(=O)C1CCCCC1)O2	none (no result: CASP6 VEID inh, DENV2 CPE rescue, FN deposition inh, CaV13 FRET inh)
C[C@@H]1CCCCO[C@@H](CN(C)CC2CC2)[C@H](C)CN([C@H](C)CO)C(=O)c2cc(NC(=O)Nc3ccccc3)ccc2O1	DENV2 CPE rescue 41 (no result: FN deposition inh, CaV13 FRET inh)
CC(C)(O)c1cn([C@@H]2C[C@@H]3O[C@@H](CO)CC[C@@H]3O[C@@H]2CCc2ccc(-c3ccncc3)cc2)nn1	CASP6 VEID inh 52.3 (no result: XiGFP reactiv, FN deposition inh, CaV13 FRET inh)
CC(O)(CS(=O)(=O)Cc1ccccc1)C(=O)Nc1cccc(C(F)(F)F)c1 (stereo not drawn)	CASP6 VEID inh 40 (no result: XiGFP reactiv, FN deposition inh)
COc1ccc(S(=O)(=O)Nc2ccc3c(c2)C(=O)N([C@H](C)CO)C[C@H](C)[C@@H](CN(C)Cc2ccc4c(c2)OCO4)OCCCC[C@@H](C)O3)cc1	DENV2 CPE rescue 23 (no result: CaV13 FRET inh)
O=C(/C(=N/N=C/c1ccc(O)c(O)c1)c1ccccc1)c1ccccc1	CASP6 VEID inh 44
C[C@H](CO)N1C[C@H](C)[C@H](CN(C)Cc2ccc(-c3ccccc3)cc2)Oc2ccc(NC(=O)NC3CCCCC3)cc2CC1=O	DENV2 CPE rescue 22 (no result: FN deposition inh, CaV13 FRET inh)
CCCNC(=O)c1cc(C2CCCN(S(=O)(=O)c3cccc4cccnc34)C2)on1 (stereo not drawn)	none
Cc1ccc(S(=O)(=O)N(C)C[C@@H]2Oc3ccc(NC(=O)c4ccncc4)cc3C(=O)N([C@H](C)CO)C[C@@H]2C)cc1	none (no result: FN deposition inh, CaV13 FRET inh)
O=C(C[C@@H]1CC[C@@H]2[C@H](COC[C@@H](O)CN2Cc2ccc(Oc3ccccc3)cc2)O1)N1CCCCC1	DENV2 CPE rescue 24 (no result: CaV13 FRET inh)
C[C@@H]1CCCCO[C@@H](CN(C)C(=O)Nc2ccc(C(F)(F)F)cc2)[C@@H](C)CN([C@H](C)CO)C(=O)c2cc(NS(=O)(=O)c3ccc(F)cc3)ccc2O1	XiGFP reactiv inconclusive (no result: CaV13 FRET inh)
O=C(Cc1cccs1)NCCc1ccc(F)cc1	none
Cc1ccc(S(=O)(=O)N(C)c2ccc(C)c([N+](=O)[O-])c2)cc1	XiGFP reactiv 20.9
Cc1ccc(-c2nc3ncccc3o2)cc1NC(=O)c1ccco1	FN deposition inh 32 (no result: XiGFP reactiv, CASP6 VEID inh, DENV2 CPE rescue)
Cc1ccc(S(=O)(=O)N(C)C[C@@H]2OCCCC[C@H](C)Oc3ccc(NC(=O)c4ccncc4)cc3C(=O)N([C@@H](C)CO)C[C@H]2C)cc1	none (no result: CaV13 FRET inh)
C/C=C/c1ccccc1[C@@H]1[C@H](C#N)N(C(=O)c2cccnc2)[C@H]1CO	none (no result: CASP6 VEID inh, DENV2 CPE rescue, CaV13 FRET inh)
C[C@H](CO)N1C[C@H](C)[C@H](CN(C)S(=O)(=O)c2cn(C)cn2)Oc2ccc(NS(=O)(=O)c3ccc(F)cc3)cc2CC1=O	none (no result: CASP6 VEID inh, FN deposition inh, CaV13 FRET inh)
COC(=O)N1C(=O)[C@](c2ccc(Cl)cc2)(C(C)C)N1C(=O)OC	DENV2 CPE rescue 50
C[C@H](CO)N1C[C@H](C)[C@@H](CN(C)CC2CCCCC2)Oc2c(NC(=O)C3CC3)cccc2C1=O	none
COc1ccccc1NC(=O)N[C@H]1C=C[C@@H](CC(=O)N[C@H](C)c2ccccc2)O[C@H]1CO	none (no result: CaV13 FRET inh)
CCC/C(=C1/c2ccccc2C(=O)N1c1ccccc1)c1ccc(O[C@@H]2CCCCO2)cc1	DENV2 CPE rescue 36.9
